Measured values as given in ChEMBL document CHEMBL4689842, “EUbOPEN Chemogenomics Library wave 1” (2021).

System: HEK-293T
Test: Multiplex assay against HEK293T;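 for Population Tubulin-Different-Phenotype (%): share of the cells with healthy nuclei that show this phenotype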
Type: toxicity, cell-based
Settings: human
Procedure, shortened: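 Cells stained live at seeding with Hoechst33342, BioTracker Green Microtubule Cytoskeleton Dye, MitoTracker Red and Annexin V Alexa Fluor 680 were imaged on a CQ1 microscope at 37°C and 5% CO2 after compound addition. Their classification by CellPathfinder machine-learning gating ran from Hoechst high-intensity objects versus normal cells, to healthy, pyknosed or fragmented nuclei among normal cells, to mitotic or apoptotic among pyknosed cells. Tubulin, mitochondrial-mass and membrane-permeability phenotypes are per cents of healthy-nucleus cells.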

[1] = 12 h, 1 µM, compound concentration 1 uM, replicate 1
[2] = 12 h, 1 µM, compound concentration 1 uM, replicate 2
[3] = 12 h, 10 µM, compound concentration 10 uM, replicate 1
[4] = 12 h, 10 µM, compound concentration 10 uM, replicate 2
[5] = 24 h, 1 µM, compound concentration 1 uM, replicate 1
[6] = 24 h, 1 µM, compound concentration 1 uM, replicate 2
[7] = 24 h, 10 µM, compound concentration 10 uM, replicate 1
[8] = 24 h, 10 µM, compound concentration 10 uM, replicate 2
[9] = 48 h, 1 µM, compound concentration 1 uM, replicate 1
[10] = 48 h, 1 µM, compound concentration 1 uM, replicate 2
[11] = 48 h, 10 µM, compound concentration 10 uM, replicate 1
[12] = 48 h, 10 µM, compound concentration 10 uM, replicate 2

In the case of `CCCCCNC(=N)N/N=C/c1c[nH]c2ccc(OC)cc12.O=C(O)/C=C\C(=O)O` [TEGASEROD MALEATE], the “Population Apoptotic (%)” value [1] is reported as 45%, the “Population Fragmented Nuclei (%)” value [1] is reported as 20% and the “Population Healthy Nuclei (%)” value [1] is reported as 42%. The “Population Hoechst High Intensity Objects (%)” value [1] was 16%, the “Population Membrane Permeable-Phenotype (%)” value [1] was 4% and the “Population Mitochondria Different-Phenotype (%)” value [1] was 88%. The “Population Mitotic Cells (%)” value [1] was 54%, the “Population Normal (%)” value [1] was 83% and the “Population Pyknosed Nuclei (%)” value [1] was 36%. For the same molecule, the “Population Tubulin-Different-Phenotype (%)” value [1] was 52%, the “Total Cell Count” value [1] was 192 and the “Population Apoptotic (%)” value [2] was 24%. The “Population Fragmented Nuclei (%)” value [2] was 4%, the “Population Healthy Nuclei (%)” value [2] was 35% and the “Population Hoechst High Intensity Objects (%)” value [2] was 1%. The “Population Membrane Permeable-Phenotype (%)” value [2] was 9%, the “Population Mitochondria Different-Phenotype (%)” value [2] was 50% and the “Population Mitotic Cells (%)” value [2] was 75%. The “Population Normal (%)” value [2] was 98%, the “Population Pyknosed Nuclei (%)” value [2] was 59% and the “Population Tubulin-Different-Phenotype (%)” value [2] was 48%. For the same molecule, the “Total Cell Count” value [2] was 204, the “Population Apoptotic (%)” value [3] was 51% and the “Population Fragmented Nuclei (%)” value [3] was 27%. The “Population Healthy Nuclei (%)” value [3] was 0%, the “Population Hoechst High Intensity Objects (%)” value [3] was 27% and the “Population Membrane Permeable-Phenotype (%)” value [3] was 0%. For the same molecule, the “Population Mitochondria Different-Phenotype (%)” value [3] was 0%, the “Population Mitotic Cells (%)” value [3] was 48% and the “Population Normal (%)” value [3] was 72%. For the same molecule, the “Population Pyknosed Nuclei (%)” value [3] was 72%, the “Population Tubulin-Different-Phenotype (%)” value [3] was 0% and the “Total Cell Count” value [3] was 295. The “Population Apoptotic (%)” value [4] was 96%, the “Population Fragmented Nuclei (%)” value [4] was 15% and the “Population Healthy Nuclei (%)” value [4] was 3%. For the same molecule, the “Population Hoechst High Intensity Objects (%)” value [4] was 29%, the “Population Mitotic Cells (%)” value [4] was 3% and the “Population Normal (%)” value [4] was 70%. The “Population Pyknosed Nuclei (%)” value [4] was 81%, the “Population Tubulin-Different-Phenotype (%)” value [4] was 100% and the “Total Cell Count” value [4] was 93. For the same molecule, the “Population Apoptotic (%)” value [5] was 46%, the “Population Fragmented Nuclei (%)” value [5] was 15% and the “Population Healthy Nuclei (%)” value [5] was 60%. The “Population Hoechst High Intensity Objects (%)” value [5] was 13%, the “Population Membrane Permeable-Phenotype (%)” value [5] was 1% and the “Population Mitochondria Different-Phenotype (%)” value [5] was 83%. The “Population Mitotic Cells (%)” value [5] was 53%, the “Population Normal (%)” value [5] was 86% and the “Population Pyknosed Nuclei (%)” value [5] was 23%. The “Population Tubulin-Different-Phenotype (%)” value [5] was 46%, the “Total Cell Count” value [5] was 196 and the “Population Apoptotic (%)” value [6] was 24%. For the same molecule, the “Population Fragmented Nuclei (%)” value [6] was 4%, the “Population Healthy Nuclei (%)” value [6] was 54% and the “Population Hoechst High Intensity Objects (%)” value [6] was 3%. For the same molecule, the “Population Membrane Permeable-Phenotype (%)” value [6] was 7%, the “Population Mitochondria Different-Phenotype (%)” value [6] was 46% and the “Population Mitotic Cells (%)” value [6] was 75%. For the same molecule, the “Population Normal (%)” value [6] was 96%, the “Population Pyknosed Nuclei (%)” value [6] was 40% and the “Population Tubulin-Different-Phenotype (%)” value [6] was 43%. For the same molecule, the “Total Cell Count” value [6] was 260, the “Population Apoptotic (%)” value [7] was 54% and the “Population Fragmented Nuclei (%)” value [7] was 31%. For the same molecule, the “Population Healthy Nuclei (%)” value [7] was 0%, the “Population Hoechst High Intensity Objects (%)” value [7] was 35% and the “Population Membrane Permeable-Phenotype (%)” value [7] was 100%. For the same molecule, the “Population Mitochondria Different-Phenotype (%)” value [7] was 100%, the “Population Mitotic Cells (%)” value [7] was 45% and the “Population Normal (%)” value [7] was 64%. The “Population Pyknosed Nuclei (%)” value [7] was 68%, the “Population Tubulin-Different-Phenotype (%)” value [7] was 0% and the “Total Cell Count” value [7] was 288. The “Population Apoptotic (%)” value [8] was 97%, the “Population Fragmented Nuclei (%)” value [8] was 25% and the “Population Healthy Nuclei (%)” value [8] was 27%. For the same molecule, the “Population Hoechst High Intensity Objects (%)” value [8] was 13%, the “Population Membrane Permeable-Phenotype (%)” value [8] was 23% and the “Population Mitochondria Different-Phenotype (%)” value [8] was 9%. For the same molecule, the “Population Mitotic Cells (%)” value [8] was 2%, the “Population Normal (%)” value [8] was 86% and the “Population Pyknosed Nuclei (%)” value [8] was 46%. The “Population Tubulin-Different-Phenotype (%)” value [8] was 85%, the “Total Cell Count” value [8] was 89 and the “Population Fragmented Nuclei (%)” value [9] was 9%. For the same molecule, the “Population Healthy Nuclei (%)” value [9] was 77%, the “Population Hoechst High Intensity Objects (%)” value [9] was 8% and the “Population Membrane Permeable-Phenotype (%)” value [9] was 0%. The “Population Mitochondria Different-Phenotype (%)” value [9] was 38%, the “Population Normal (%)” value [9] was 91% and the “Population Pyknosed Nuclei (%)” value [9] was 12%. The “Population Tubulin-Different-Phenotype (%)” value [9] was 30%, the “Total Cell Count” value [9] was 290 and the “Population Apoptotic (%)” value [10] was 33%. For the same molecule, the “Population Fragmented Nuclei (%)” value [10] was 7%, the “Population Healthy Nuclei (%)” value [10] was 78% and the “Population Hoechst High Intensity Objects (%)” value [10] was 4%. For the same molecule, the “Population Membrane Permeable-Phenotype (%)” value [10] was 5%, the “Population Mitochondria Different-Phenotype (%)” value [10] was 21% and the “Population Mitotic Cells (%)” value [10] was 66%. The “Population Normal (%)” value [10] was 95%, the “Population Pyknosed Nuclei (%)” value [10] was 14% and the “Population Tubulin-Different-Phenotype (%)” value [10] was 42%. The “Total Cell Count” value [10] was 411, the “Population Apoptotic (%)” value [11] was 58% and the “Population Fragmented Nuclei (%)” value [11] was 36%. For the same molecule, the “Population Healthy Nuclei (%)” value [11] was 0%, the “Population Hoechst High Intensity Objects (%)” value [11] was 31% and the “Population Membrane Permeable-Phenotype (%)” value [11] was 0%. For the same molecule, the “Population Mitochondria Different-Phenotype (%)” value [11] was 0%, the “Population Mitotic Cells (%)” value [11] was 41% and the “Population Normal (%)” value [11] was 68%. The “Population Pyknosed Nuclei (%)” value [11] was 63%, the “Population Tubulin-Different-Phenotype (%)” value [11] was 0% and the “Total Cell Count” value [11] was 277. The “Population Apoptotic (%)” value [12] was 100%, the “Population Fragmented Nuclei (%)” value [12] was 32% and the “Population Healthy Nuclei (%)” value [12] was 47%. For the same molecule, the “Population Hoechst High Intensity Objects (%)” value [12] was 6%, the “Population Membrane Permeable-Phenotype (%)” value [12] was 17% and the “Population Mitochondria Different-Phenotype (%)” value [12] was 28%. The “Population Mitotic Cells (%)” value [12] was 0%, the “Population Normal (%)” value [12] was 93% and the “Population Pyknosed Nuclei (%)” value [12] was 20%. The “Population Tubulin-Different-Phenotype (%)” value [12] was 65% and the “Total Cell Count” value [12] was 79.
